High-throughput results: PubChem BioAssay, several laboratories
Only some compounds are listed: those with a hit (about 7.6% of all), similar ones and a draw of the others.
D1 allo mod: allosteric modulators of human D1 dopamine receptor. P21728. HEK293 D1, CRE-luciferase, dopamine EC30 potentiation; actives deviate in either direction. B-score at 10 µM. 58,000 tested, 5.9% active. AID 641;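 active means luminescence count or its row- and column-corrected plate score outside the 99.7% band of the plate's sample wells, on either side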
Target sequence (P21728 whole entry, looked up): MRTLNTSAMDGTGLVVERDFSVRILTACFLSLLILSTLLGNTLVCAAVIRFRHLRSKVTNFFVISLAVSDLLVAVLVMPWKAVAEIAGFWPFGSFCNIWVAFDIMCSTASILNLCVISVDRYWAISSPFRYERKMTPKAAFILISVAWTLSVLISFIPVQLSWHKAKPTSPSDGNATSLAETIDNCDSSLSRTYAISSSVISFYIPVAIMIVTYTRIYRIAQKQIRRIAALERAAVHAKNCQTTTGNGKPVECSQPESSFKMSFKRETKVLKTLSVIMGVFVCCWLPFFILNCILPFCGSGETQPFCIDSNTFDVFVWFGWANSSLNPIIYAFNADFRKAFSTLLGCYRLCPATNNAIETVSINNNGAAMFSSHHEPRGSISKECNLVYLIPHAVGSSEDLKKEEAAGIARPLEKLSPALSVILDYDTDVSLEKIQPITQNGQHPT
Jurkat tox 60K: cytotoxicity toward Jurkat cells; 56,000 tested, 1.2% active; inhibition, % at 4 µM; Jurkat E6.1 viability, ATP luminescence, 48 h; AID 463;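 active means inhibition above the mean inhibition of all tested compounds plus 3 SD, cut at about 28% in these data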
hDAT+cocaine: changed human dopamine transporter uptake under cocaine IC80 | 110,000 tested, 1.3% active | LLC-PK1 hDAT cells, [14C]-dopamine uptake with cocaine IC80; actives deviate in either direction | Q01959 | AID 449768 | B-score at 10 µM;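 active means Z score or B-score, a plate-position-corrected score, falls beyond the plate's 99.7% confidence bounds, in either direction; inactive means both scores lie inside the 99.7% bounds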;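 further: scored against the spread of the other compound wells on the same plate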
HEK293 NFkB inh: inhibitors of the PMA/ionomycin-induced NF-kB reporter in HEK293 cells; 62,000 tested, 0.21% active; HEK-293 NF-kB luciferase reporter, luminescence; inhibition, % at 3 µM;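 active means inhibition above the mean of all tested compounds plus 3 SD, cut at about 40% in these data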;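 further: 0% = stimulated DMSO wells and 100% = 10 µM reference inhibitor 5653914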
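System: NF-kB luciferase reporter HEK-293 cells | Replication: Single test | Control set: DMSO vs reference inhibitor | Evaluation: % inhibition | Schedule: 1 h pretreatment, 16 h stimulation, 37 °C | Probe or stimulus: PMA with ionomycin | Compound dosing: One dose, 3 µM | Detection: Luciferase luminescence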
M1 antag: M1 muscarinic receptor (rat) antagonism. P08482. CHO-M1 cells, Fluo-4 calcium, ACh EC80 antagonist mode; active compounds read low. B-score at 10 µM. 64,000 tested, 3.4% active. AID 628;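 active means calcium fluorescence response, raw or row-and-column corrected B-score, differing from the plate sample mean either way at a set confidence level, mostly lower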
M1 agonist: agonists of M1 muscarinic receptor; CHO-M1 cells, Fluo-4 calcium fluorescence, agonist mode; active compounds read high; 64,000 tested, 3% active; B-score at 10 µM;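 active means fluorescence rise, raw or as B-score row- and column-corrected plate score, outside the 99.7% band of its plate's samples, either direction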
* hit, by the source's call; nt = no result shown.

SMILES	D1 allo mod	Jurkat tox 60K	hDAT+cocaine	HEK293 NFkB inh	M1 antag	M1 agonist
COc1cc(-n2c3nc4ccccc4nc3c3c(=O)n(Cc4ccco4)cnc32)cc(OC)c1OC	nt	nt	nt	nt	0.38	-0.52
CCC(C(=O)OCC(=O)Nc1c(C)n(C)n(-c2ccccc2)c1=O)c1ccccc1 (stereo not drawn)	-0.022	nt	0.41	-10	-1.8	-1.6
COc1ccc(-n2c(C)cc(C(=O)Cn3c(NCCO)nc4ccccc43)c2C)cc1	-0.39	1	2.1*	7	0.11	0.72
O=C(Nc1cccc(-c2cn3cccnc3n2)c1)c1ccco1	-4*	nt	2.4	12	0.041	0.82
Cc1cccnc1NC(=O)COc1ccc2oc3c(c2c1)CCCC3	0.85	-3	0.45	16	-0.32	-0.41
CC1(C)CC(=O)c2cnc(N)nc2C1	nt	nt	0.47	nt	nt	nt
Cc1[nH]c(=O)c(C#N)c2c1CSC(C)(C)C2	nt	nt	-2.5*	nt	nt	nt
COc1cc(C2C(C#N)=C(C)NC3=C2C(=O)c2ccccc23)cc(OC)c1OC (stereo not drawn)	2	100*	-1.3	43*	-0.58	1.4
Cc1nc2ccccc2nc(C)c1=NO	nt	nt	0.62	nt	nt	nt
Cc1nc2c(-c3ccccc3)c(C)nn2c(C)c1CCC(=O)NCc1ccco1	-5.2*	8	-0.41	5	0.13	0.81
CCOC(=O)Cn1nc(C)n(-c2ccc(C(C)(C)C)cc2)c1=O	nt	nt	1.5	nt	nt	nt
O=C(O)CCC(=O)N1CCN(c2nc(-c3ccccc3Cl)c3cc(Br)ccc3n2)CC1	nt	nt	3*	nt	nt	nt
CCCCN(CC)Cc1ccc(CNC(=O)Nc2ccccc2)o1	nt	nt	-2.5*	nt	nt	nt
Cc1csc(C(C#N)C(=O)c2cc3ccccc3o2)n1 (stereo not drawn)	-3.8*	nt	-0.65	-33	-1.7	-0.75
COC(=O)c1n[nH]c2ccccc12	nt	nt	0.84	nt	-0.24	-0.037
O=c1c2c3c(sc2nc2n1CCCCC2)CCCC3	3	7	0.0031	-15	nt	nt
NC(=O)c1sc2nc3c(c(-c4cccnc4)c2c1N)CCC3	nt	nt	-9.1*	nt	nt	nt
Cc1ccc(C(=O)NC(=S)Nc2ccc(Oc3ccc(Cl)cc3)cc2)cc1	nt	nt	-0.078	nt	nt	nt
CCCCn1nc2cc(C(=O)NCc3ccc4c(c3)OCO4)ccc2c1OCC	nt	nt	0.63	nt	nt	nt
COc1cccc(N2CCN(C(=O)c3[nH]c(C)c(C(C)=O)c3C)CC2)c1	0.01	91*	-0.37	31	-0.25	-2.1
COc1cc(C(=O)NCc2nnc(SCC(=O)NCc3ccccc3)o2)cc(OC)c1OC	nt	nt	0.44	18	-0.52	0.54
COc1ccc(N(CC(=O)O)S(C)(=O)=O)cc1OC	0.098	-3	0.97	12	0	0.28
CN1[C@@H](CC(=O)c2ccccc2)CCC[C@H]1C[C@H](O)c1ccccc1	-2.1	nt	nt	nt	-8.4*	34*
CCCCOC(=O)Nc1cc(C(=O)OC)ccc1C(=O)OC	-7*	9	1.7	21	0.41	0.8
CCOc1ccccc1NC(=O)COc1cccc(-n2cnnn2)c1	3.1	10	-1.8	20	0.41	0.75
SMILES	D1 allo mod	Jurkat tox 60K	hDAT+cocaine	HEK293 NFkB inh	M1 antag	M1 agonist
O=C(O)CCCNc1cc(N2CCC3(CC2)OCCO3)c2noc3c2c1C(=O)c1ccccc1-3	2.5	-2	nt	-9	0.42	6.2*
O=C(C[n+]1ccc(C(=O)N/N=C/c2ccc(Cl)cc2Cl)cc1)c1ccccc1	nt	nt	2	nt	nt	nt
COc1ccc(NC(=O)CSc2nnc(-c3ccccn3)n2-c2ccccc2)cc1OC	nt	nt	0.24	nt	nt	nt
CC1CC(C)CN(S(=O)(=O)c2ccc(C(=O)Nc3nnc(-c4cccs4)o3)cc2)C1 (stereo not drawn)	0.33	44*	nt	22	-0.67	0.28
Cc1ccc(S(=O)(=O)NCC(=O)OCc2nnc(-c3ccccc3)o2)cc1C	nt	nt	-1.7	nt	nt	nt
COc1ccc(CCNC(=O)CSc2ccc(-c3ccccc3)nn2)cc1OC	nt	nt	2*	nt	nt	nt
O=C(OCc1cnc(Cl)s1)c1ccc(Cl)cc1	nt	nt	-0.47	nt	nt	nt
Cc1ccc(C(=O)N2Cc3ccccc3CC2C(=O)O)cc1 (stereo not drawn)	-0.015	2	-0.6	1	0.064	-0.47
Cc1cc(OCC(=O)N2CCc3ccccc3C2)c2c(-c3ccccc3)cc(=O)oc2c1	nt	nt	0.39	nt	nt	nt
CCOC(=O)c1ccc(N2C(=O)CC(N3CCN(C(=O)c4ccco4)CC3)C2=O)cc1 (stereo not drawn)	-0.42	-10	2.6*	-2	1.4	0.88
CCCS(=O)(=O)c1c(S(=O)(=O)CCC)c2c(C)cccn2c1C(=O)OC	nt	nt	1.4*	nt	nt	nt
Nc1nnc(SCC(=O)c2ccccc2)s1	1.7	-4	-0.86	4	1	0.28
COc1ccc(-c2nnc(CSc3nc4ccccc4c(=O)n3C)o2)cc1OC	8.5*	4	1.5	7	-0.83	1.1
COc1ccc(OCC(=O)NC(=S)Nc2ccc(N3CCOCC3)c(Cl)c2)cc1	nt	nt	0.31	nt	nt	nt
O=C1N2c3ccccc3CCc3cccc(c32)C1(O)C(F)(F)F (stereo not drawn)	-2.7*	5	-2.2	12	0.27	-1.5
Cc1cc2nc(NC3=NCN(Cc4cccnc4)CN3)nc(C)c2cc1C	-0.22	12	nt	8	-3.2*	0.54
Cc1ccc(Nc2nc(Oc3ccc(OCc4ccccc4)nn3)nc(N3CCOCC3)n2)cc1	1.2	-2	-0.45	31	1	0.028
Fc1ccccc1N1CCN(CCCNc2ccc3nncn3n2)CC1	-6.1*	0	-0.66	-11	-1.6	-0.14
CCCCCC(=O)NC(NC(=S)Nc1ccc(S(N)(=O)=O)cc1)C(Cl)(Cl)Cl (stereo not drawn)	nt	nt	-3.6*	nt	nt	nt
c1ccc(CN2CCN(CCCNc3ccc4nnc(-c5ccccc5)n4n3)CC2)cc1	-5.6*	6	0.58	0	-1	-1.2
O=C(CCNc1ccc(F)c(Cl)c1)c1ccco1	0.23	65*	-0.14	17	-0.02	0.82
Cc1nn(C(=O)Cn2ccc([N+](=O)[O-])n2)c(C)c1Br	nt	nt	0.72	nt	nt	nt
CCOC(=O)CS(=O)(=O)c1nc(-c2ccccc2)cc(C(F)(F)F)n1	0.059	55*	-0.33	4	-2.1	0.53
COCCn1c(C)cc(C(=O)COC(=O)C23CC4CC(CC(O)(C4)C2)C3)c1C	-4.6*	-4	-0.038	-26	0.8	0.34
O=C1c2ccccc2CCC12N=NCC2c1ccccc1 (stereo not drawn)	nt	nt	1.1	nt	nt	nt
SMILES	D1 allo mod	Jurkat tox 60K	hDAT+cocaine	HEK293 NFkB inh	M1 antag	M1 agonist
COCCCNC(=O)c1c(N)n(/N=C/c2ccccn2)c2nc3ccccc3nc12	-1	nt	1.5	nt	-0.35	1.8
CCCCNC(=O)Nc1cc(C(=O)OC)ccc1Cl	nt	nt	-0.64	nt	nt	nt
CCOCc1cnc(C)nc1NCC(=O)c1c(C)[nH]c2cc(C)ccc12	nt	nt	-0.53	nt	nt	nt
CCO/N=C(\C)c1c(O)c(CC)c(-c2ccccc2)n(-c2ccccc2)c1=O	nt	nt	2.7*	nt	nt	nt
Cc1c(C(=O)OCc2ccccc2)[nH]c2c1C(=O)CC(c1ccco1)C2 (stereo not drawn)	3.3	98*	-0.88	38	-0.096	-0.43
COc1ccc(-n2ncc3c(NC(C)C)ncnc32)cc1	-4	-3	1.1	-16	-0.89	0.23
